ChEMBL document CHEMBL4257579, “Analogs of penfluridol as chemotherapeutic agents with reduced central nervous system activity” (Bioorg Med Chem Lett, 2018)

Tests used:
[1] = target: Alpha-2B adrenergic receptor (Homo sapiens) (UniProt P18089); assay: Displacement of [3H]Rauwolscine from human alpha 2B adrenergic receptor expressed in HEK293T cells by radioligand binding assay relative to control; assay type: cell-based; conditions: concentration not given here
[2] = system: Mus musculus; assay: Toxicity in C57BL/6J mouse assessed as increase in glutamate dehydrogenase level at 5 mg/kg, ip treated daily for 7 consecutive days measured after 24 hrs post last dose […]; assay type: organism-based; conditions: in vivo
Procedure, shortened: (§1)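 Female C57BL6 mice given 5 mg/kg i.p. daily for 7 days; blood taken at sacrifice 24 h after last dose for clinical chemistry panel: electrolytes, minerals, total protein, albumin, globulin, A/G ratio, BUN, ALT, AST, GLDH, cholestasis markers, ALP, bilirubin, amylase, creatine kinase.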

[3] = target: Alpha-2B adrenergic receptor (Homo sapiens, UniProt P18089); assay: Displacement of [3H]Rauwolscine from human alpha 2B adrenergic receptor expressed in HEK293T cells by radioligand binding assay; assay type: cell-based
Chain of Alpha-2B adrenergic receptor (P18089 whole entry): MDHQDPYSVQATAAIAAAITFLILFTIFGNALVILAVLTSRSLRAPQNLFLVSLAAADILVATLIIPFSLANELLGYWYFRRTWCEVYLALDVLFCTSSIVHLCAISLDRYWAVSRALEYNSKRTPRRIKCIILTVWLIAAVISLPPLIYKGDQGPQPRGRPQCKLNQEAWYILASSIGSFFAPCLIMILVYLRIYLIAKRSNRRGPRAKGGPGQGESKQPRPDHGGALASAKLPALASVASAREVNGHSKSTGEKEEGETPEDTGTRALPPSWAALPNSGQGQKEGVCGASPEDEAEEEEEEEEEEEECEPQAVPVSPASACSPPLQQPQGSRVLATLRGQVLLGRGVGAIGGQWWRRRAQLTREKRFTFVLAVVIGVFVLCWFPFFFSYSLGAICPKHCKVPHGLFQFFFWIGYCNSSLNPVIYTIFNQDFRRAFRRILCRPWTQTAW
Procedure, shortened: (§2)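 Ki values were calculated from the radioligand displacement data.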

[4] = target: T1, Beta-3 adrenergic receptor (Homo sapiens, UniProt P13945); assay: Displacement of [3H]CGP12177 from human beta 3 adrenergic receptor expressed in HEK293FlpIN cells by radioligand binding assay; assay type: cell-based; procedure, shortened: as §2
Target sequence in this assay (P13945 whole entry): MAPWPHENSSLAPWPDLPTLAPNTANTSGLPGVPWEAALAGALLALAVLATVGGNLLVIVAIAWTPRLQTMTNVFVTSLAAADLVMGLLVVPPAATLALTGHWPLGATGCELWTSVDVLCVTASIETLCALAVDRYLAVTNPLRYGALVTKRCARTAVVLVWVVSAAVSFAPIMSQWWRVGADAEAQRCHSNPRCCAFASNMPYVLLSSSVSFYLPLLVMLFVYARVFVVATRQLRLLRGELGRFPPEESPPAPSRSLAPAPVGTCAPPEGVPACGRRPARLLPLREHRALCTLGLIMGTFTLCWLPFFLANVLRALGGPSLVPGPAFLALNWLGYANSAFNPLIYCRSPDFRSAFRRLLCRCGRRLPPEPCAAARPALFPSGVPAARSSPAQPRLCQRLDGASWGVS

[5] = system: Mus musculus; assay: Toxicity in C57BL/6J mouse assessed as reduction in alkaline phosphatase level at 5 mg/kg, ip treated daily for 7 consecutive days measured after 24 hrs post last dose […]; assay type: organism-based; conditions: in vivo; procedure, shortened: as §1
[6] = system: Mus musculus; assay: Toxicity in C57BL/6J mouse assessed as decrease in blood urea nitrogen level at 5 mg/kg, ip treated daily for 7 consecutive days measured after 24 hrs post last dose […]; conditions: in vivo
[7] = target: Alpha-1D adrenergic receptor (Homo sapiens, UniProt P25100); assay: Displacement of [3H]Prazosin from human alpha 1D adrenergic receptor expressed in HEK cells by radioligand binding assay; assay type: cell-based; procedure, shortened: as §2
Chain of Alpha-1D adrenergic receptor (P25100 whole entry): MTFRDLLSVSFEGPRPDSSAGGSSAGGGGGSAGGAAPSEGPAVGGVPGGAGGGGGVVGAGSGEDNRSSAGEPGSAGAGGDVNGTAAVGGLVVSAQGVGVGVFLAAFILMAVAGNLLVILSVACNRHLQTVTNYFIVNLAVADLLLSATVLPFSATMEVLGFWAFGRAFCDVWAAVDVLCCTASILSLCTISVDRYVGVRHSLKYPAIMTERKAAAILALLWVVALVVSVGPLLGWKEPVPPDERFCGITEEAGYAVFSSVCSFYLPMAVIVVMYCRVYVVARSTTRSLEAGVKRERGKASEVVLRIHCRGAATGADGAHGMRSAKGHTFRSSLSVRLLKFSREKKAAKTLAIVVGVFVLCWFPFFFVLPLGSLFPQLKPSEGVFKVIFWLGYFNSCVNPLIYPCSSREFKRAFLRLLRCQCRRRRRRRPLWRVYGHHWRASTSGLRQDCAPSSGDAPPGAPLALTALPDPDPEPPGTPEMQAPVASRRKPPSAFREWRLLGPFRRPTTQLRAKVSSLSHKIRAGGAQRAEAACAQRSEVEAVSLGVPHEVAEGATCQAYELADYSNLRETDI

[8] = target: T1, Beta-3 adrenergic receptor; assay: Displacement of [3H]CGP12177 from human beta 3 adrenergic receptor expressed in HEK293FlpIN cells by radioligand binding assay relative to control; assay type: cell-based; conditions: concentration not given here
Target sequence in this assay (P13945 whole entry, looked up): as the sequence (P13945 whole entry) above

[9] = target: Alpha-2C adrenergic receptor (Homo sapiens) (UniProt P18825); assay: Displacement of [3H]Rauwolscine from human alpha 2C adrenergic receptor expressed in MDCK cells by radioligand binding assay relative to control; assay type: cell-based; conditions: concentration not given here
Chain of Alpha-2C adrenergic receptor (Homo sapiens) (P18825 whole entry): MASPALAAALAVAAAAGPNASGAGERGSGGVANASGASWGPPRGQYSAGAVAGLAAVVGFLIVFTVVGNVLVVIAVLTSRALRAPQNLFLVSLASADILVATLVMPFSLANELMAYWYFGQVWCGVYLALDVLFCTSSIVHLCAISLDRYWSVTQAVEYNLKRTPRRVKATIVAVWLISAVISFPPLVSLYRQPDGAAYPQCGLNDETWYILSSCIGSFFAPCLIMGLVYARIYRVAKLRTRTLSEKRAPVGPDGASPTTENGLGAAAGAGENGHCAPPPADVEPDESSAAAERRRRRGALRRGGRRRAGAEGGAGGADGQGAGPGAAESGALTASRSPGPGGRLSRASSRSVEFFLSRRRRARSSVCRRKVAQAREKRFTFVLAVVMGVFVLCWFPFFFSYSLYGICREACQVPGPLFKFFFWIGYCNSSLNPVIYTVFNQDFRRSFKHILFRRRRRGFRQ

[10] = target: Alpha-2C adrenergic receptor (Homo sapiens, UniProt P18825); assay: Displacement of [3H]Rauwolscine from human alpha 2C adrenergic receptor expressed in MDCK cells by radioligand binding assay; assay type: cell-based; procedure, shortened: as §2
Chain of Alpha-2C adrenergic receptor (P18825 whole entry): as above

[11] = target: Alpha-1D adrenergic receptor (Homo sapiens) (UniProt P25100); assay: Displacement of [3H]Prazosin from human alpha 1D adrenergic receptor expressed in HEK cells by radioligand binding assay relative to control; assay type: cell-based; conditions: concentration not given here
Chain of Alpha-1D adrenergic receptor (Homo sapiens) (P25100 whole entry): as the sequence (P25100 whole entry) above

[12] = system: Mus musculus; assay: Toxicity in C57BL/6J mouse assessed as total protein level at 5 mg/kg, ip treated daily for 7 consecutive days measured after 24 hrs post last dose […]; assay type: organism-based; conditions: in vivo; procedure, shortened: as §1
[13] = system: Mus musculus; assay: Toxicity in C57BL/6J mouse assessed as creatine kinase level at 5 mg/kg, ip treated daily for 7 consecutive days measured after 24 hrs post last dose […]; assay type: organism-based; conditions: in vivo; procedure, shortened: as §1
[14] = Drug distribution in C57BL/6J mouse brain at 5 mg/kg, ip treated daily for 7 consecutive days measured after 24 hrs post last dose by LC/MS/MS analysis; assay type: ADME, organism-based; conditions: in vivo
Procedure, shortened: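 Female C57BL6 mice dosed 5 mg/kg i.p. once daily for seven consecutive days; sacrificed 24 h after last injection, organs stored at −80 °C. Plasma, brain, lungs and adipose tissue analysed by LC-MS/MS for drug concentration (nM); n = 5.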

[15] = system: Mus musculus; assay: Toxicity in C57BL/6J mouse assessed as minerals level at 5 mg/kg, ip treated daily for 7 consecutive days measured after 24 hrs post last dose […]; assay type: organism-based; conditions: in vivo; procedure, shortened: as §1
[16] = system: Mus musculus; assay: Toxicity in C57BL/6J mouse assessed as ratio of albumin to globulin level at 5 mg/kg, ip treated daily for 7 consecutive days measured after 24 hrs post last dose […]; assay type: organism-based; conditions: in vivo; procedure, shortened: as §1
[17] = system: Mus musculus; assay: Toxicity in C57BL/6J mouse assessed as electrolytes level at 5 mg/kg, ip treated daily for 7 consecutive days measured after 24 hrs post last dose […]; assay type: organism-based; conditions: in vivo; procedure, shortened: as §1
[18] = system: Mus musculus; assay: Toxicity in C57BL/6J mouse assessed as effect on brain weight at 5 mg/kg, ip treated daily for 7 consecutive days measured after 24 hrs post last dose; assay type: organism-based; conditions: in vivo
Procedure, shortened: (§3)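 Female C57BL6 mice treated 5 mg/kg i.p. once daily for seven days; killed 24 h after final injection and organs collected and weighed.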

[19] = system: Mus musculus; assay: Toxicity in C57BL/6J mouse assessed as effect on spleen weight at 5 mg/kg, ip treated daily for 7 consecutive days measured after 24 hrs post last dose; assay type: organism-based; conditions: in vivo; procedure, shortened: as §3
[20] = system: Mus musculus; assay: Toxicity in C57BL/6J mouse assessed as alanine aminotransferase level at 5 mg/kg, ip treated daily for 7 consecutive days measured after 24 hrs post last dose […]; assay type: organism-based; conditions: in vivo; procedure, shortened: as §1
[21] = system: Mus musculus; assay: Toxicity in C57BL/6J mouse assessed as globulin level at 5 mg/kg, ip treated daily for 7 consecutive days measured after 24 hrs post last dose […]; assay type: organism-based; conditions: in vivo; procedure, shortened: as §1
[22] = system: Mus musculus; assay: Toxicity in C57BL/6J mouse assessed as effect on heart weight at 5 mg/kg, ip treated daily for 7 consecutive days measured after 24 hrs post last dose; assay type: organism-based; conditions: in vivo; procedure, shortened: as §3
[23] = system: Mus musculus; assay: Toxicity in C57BL/6J mouse assessed as effect on liver weight at 5 mg/kg, ip treated daily for 7 consecutive days measured after 24 hrs post last dose; assay type: organism-based; conditions: in vivo; procedure, shortened: as §3
[24] = Tmax in C57BL/6J mouse brain at 10 mg/kg, ip treated daily for 7 consecutive days by LC/MS/MS analysis; assay type: ADME, organism-based
[25] = system: Mus musculus; assay: Toxicity in C57BL/6J mouse assessed as cholestasis level at 5 mg/kg, ip treated daily for 7 consecutive days measured after 24 hrs post last dose […]; assay type: organism-based; conditions: in vivo; procedure, shortened: as §1
[26] = system: Mus musculus; assay: Toxicity in C57BL/6J mouse assessed as albumin level at 5 mg/kg, ip treated daily for 7 consecutive days measured after 24 hrs post last dose […]; assay type: organism-based; conditions: in vivo; procedure, shortened: as §1
[27] = system: Mus musculus; assay: Toxicity in C57BL/6J mouse assessed as bilirubin level at 5 mg/kg, ip treated daily for 7 consecutive days measured after 24 hrs post last dose […]; assay type: organism-based; conditions: in vivo; procedure, shortened: as §1
[28] = system: Mus musculus; assay: Toxicity in C57BL/6J mouse assessed as effect on lung weight at 5 mg/kg, ip treated daily for 7 consecutive days measured after 24 hrs post last dose; assay type: organism-based; conditions: in vivo; procedure, shortened: as §3
[29] = system: Mus musculus; assay: Toxicity in C57BL/6J mouse assessed as amylase level at 5 mg/kg, ip treated daily for 7 consecutive days measured after 24 hrs post last dose […]; assay type: organism-based; conditions: in vivo; procedure, shortened: as §1
[30] = system: Mus musculus; assay: Toxicity in C57BL/6J mouse assessed as effect on kidney weight at 5 mg/kg, ip treated daily for 7 consecutive days measured after 24 hrs post last dose; assay type: organism-based; conditions: in vivo; procedure, shortened: as §3
[31] = system: Mus musculus; assay: Toxicity in C57BL/6J mouse assessed as aspartate aminotransferase level at 5 mg/kg, ip treated daily for 7 consecutive days measured after 24 hrs post last dose […]; assay type: organism-based; conditions: in vivo; procedure, shortened: as §1

Chain of Alpha-2B adrenergic receptor (Homo sapiens) (P18089 whole entry): as the sequence (P18089 whole entry) above

Row | SMILES | Activity [2] | Activity [5] | Activity [6] | Activity [12] | Activity [13] | Drug uptake [14] | Activity [15] | Activity [16] | Activity [17] | Activity [18] | Activity [19] | Activity [20] | Activity [21] | Activity [22] | Activity [23] | Activity [25] | Activity [26] | Activity [27] | Activity [28] | Activity [29] | also measured
1 | OC1(c2ccc(Cl)c(C(F)(F)F)c2)CCN(CCCC(c2ccc(F)cc2)c2ccc(F)cc2)CC1 [PENFLURIDOL] | Toxic | Toxic | Toxic |  |  |  |  |  |  |  |  |  |  |  |  |  |  |  |  |  | inhibition [1]: 95.6%; Ki [3]: 0.401 µM; Ki [4]: 0.515 µM; Ki [7]: 0.602 µM; inhibition [8]: 94%; inhibition [9]: 100%; Ki [10]: 0.445 µM; inhibition [11]: 95.7%
2 | COc1ccc(N(CCCCN2CCC(O)(c3ccc(Cl)c(C(F)(F)F)c3)CC2)c2ccc(OC)cc2)cc1 | Non-Toxic | Non-Toxic | Non-Toxic | Non-Toxic | Non-Toxic | Active | Non-Toxic | Non-Toxic | Non-Toxic | Non-Toxic | Non-Toxic | Non-Toxic | Non-Toxic | Non-Toxic | Non-Toxic | Non-Toxic | Non-Toxic | Non-Toxic | Non-Toxic | Non-Toxic | Tmax [24]: 6 h; Activity [30]: Non-Toxic; Activity [31]: Non-Toxic
3 | OC1(c2ccc(Cl)c(C(F)(F)F)c2)CCN(CCCCC(c2ccc(F)cc2)c2ccc(F)cc2)CC1 | Non-Toxic | Non-Toxic | Non-Toxic | Non-Toxic | Non-Toxic | Active | Non-Toxic | Non-Toxic | Non-Toxic | Non-Toxic | Non-Toxic | Non-Toxic | Non-Toxic | Non-Toxic | Non-Toxic | Non-Toxic | Non-Toxic | Non-Toxic | Non-Toxic | Non-Toxic | Activity [30]: Non-Toxic; Activity [31]: Non-Toxic
